Source: PubChem
Rows were chosen to be rich in hits. Some 12% of all compounds tested hit in one or more screens of this group.
L major viab = Leishmania major promastigote growth inhibition, primary screen; 200,000 tested, 9% active; Leishmania major promastigotes, resazurin fluorescence viability; inhibition, % at 10 µM; in the data active = inhibition above about 50%;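 also: promastigotes grown with compound for 44 hours at 28 °C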
ABCB1 block = ABCB1 efflux pump inhibitors, primary screen, cell-based, multiplex, flow cytometry, ABCG2 counter-screen. 190,000 tested, 0.067% active. CCRF-Adr cells, JC-1 efflux. ATP-dependent translocase ABCB1 (Homo sapiens), P08183. inhibition, % at 6.6 µM; in the data active = inhibition above about 40%;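 also: higher value means more JC-1 retained so stronger ABCB1 efflux block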
WT yeast gro inh = growth inhibition of WT strain, primary screen, mitochondrial fusion inhibitor project, WT and mutant strains, chemical genetic; mitochondrial fusion phenotypic screen; inhibition, % at 10 µM; 190,000 tested, 2.1% active; AID 1362, 2008; in the data active = inhibition above about 58%; tested in S. cerevisiae
RAM network inh = inhibitors of the yeast RAM network, primary screen, dse1pr::URA3 reporter, 5-FOA selection | S. cerevisiae dse1pr::URA3 reporter, 5-FOA growth OD615, 2 d; analog-sensitive cbk1-as2 kinase mutant strain | inhibition, % at 50 µM | 190,000 tested, 1.8% active | AID 868, 2007;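 active = inhibition above a set limit, 3 SD over mean compound inhibition, cut at about 8.4% in these data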;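 also: inhibition rescues growth on 5-FOA so higher OD means more RAM inhibition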
ABCG2 block = ABCG2 efflux pump inhibitors, primary screen, multiplex with ABCB1, IgMXP3 cells, flow cytometry. Broad substrate specificity ATP-binding cassette transporter ABCG2 (Homo sapiens), Q9UNQ0. JC-1 efflux. inhibition, % at 6.6 µM. 190,000 tested, 0.1% active. AID 1325, 2008;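 active = inhibition above 80%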
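test system = two drug-resistant human cell lines, ABCG2 and ABCB1 | amount = 3 million cells/mL final, two lines in 1:1 ratio | reagent = JC-1 transporter substrate | doses = one concentration, 6.6 µM final | incubation = 10 min at 25 °C | signal = flow cytometric JC-1 green MFI at 530 nm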
Each line names hits and unclear results; the compound was inactive in the other large screens.

CC(=O)Oc1cc2c(C(=O)NCCCN3CCOCC3)c(C)oc2c2ccccc12	L major viab 51.9
CC(C)(C)c1ccc(-c2n[nH]c(=S)n2C2CCCC2)cc1	WT yeast gro inh 71.6
C/C(=N/NC(=O)Nc1ccccc1)c1ccc(C)cc1	L major viab 50.7
O=C(c1ccccc1)c1ccc2nc(-c3ccc(NC(=O)c4ccccc4Br)cc3)[nH]c2c1	L major viab 97, RAM network inh 8.7
COCCNC(=O)COc1cccc2c1OC(C)(C)C2	none
C1=CC2CC1CC2CN1CCN(Cc2ccccc2)CC1 (stereo not drawn)	L major viab 95.0
CCc1c(C)nc2cc(-c3cc(OC)cc(OC)c3)nn2c1N1CCN(CCN2CCOCC2)CC1	L major viab 88.4
Oc1csc(Cc2nc(-c3ccccc3F)cs2)n1	none
CN1CCC/C1=C/C=C1\SC(=S)NC1=O	none
O=C(Nc1nnc(C2=COCCO2)o1)c1ccc(S(=O)(=O)N2CCCCC2)cc1	none
O=C(COc1ccccc1)Nc1ccccc1Oc1ccccc1	WT yeast gro inh 62
Cc1sc(NC(=O)CSc2nnnn2C2CCCCC2)c(C#N)c1C	WT yeast gro inh 74.6
O=C(CC12CC3CC(CC(C3)C1)C2)NC(=S)NCc1ccccc1	RAM network inh 9.4
OCCN1CCN(CCCN2c3ccccc3Sc3ccc(C(F)(F)F)cc32)CC1	L major viab 87
O=C(Nc1nnc(SCc2ccc(F)cc2)s1)c1ccccn1	L major viab 99
O=C(c1ccc(S(=O)(=O)Nc2ccc(F)cc2)cc1)N1CCN(c2ccccn2)CC1	L major viab 99.3
COc1ccc(C2CC(c3ccccc3)=NN2S(=O)(=O)c2ccc(C)cc2)c(OC)c1 (stereo not drawn)	none
CNc1oc(C)nc1S(=O)(=O)c1ccc(C)cc1	WT yeast gro inh 68
Cc1ccccc1CNC(=O)CN(c1cccc([N+](=O)[O-])c1)S(C)(=O)=O	none
O=C1CNC(=O)N1CC(O)Cn1c2ccccc2c2ccccc21 (stereo not drawn)	none
CCCCCCOc1ccc(/C(C)=N/NC2=NCCN2)cc1[N+](=O)[O-]	L major viab 100
Cc1csc(NC(=O)C2CCCN(S(=O)(=O)c3ccc(Br)s3)C2)n1 (stereo not drawn)	L major viab 61
O=C(COc1ccccc1)NCCc1cn2ccsc2n1	none
COc1ccccc1C(=O)Nc1ccc(N2CCCCC2)cc1	none
CC(C)(C)c1ccc(C(=O)NNC(=O)C2CCCCC2)cc1	none
O=C(Nc1ccccc1)N1N=C(c2cccs2)CC1c1cccs1 (stereo not drawn)	L major viab 89
CCNC(=O)/C(C#N)=C/c1c(N(Cc2ccccc2)Cc2ccccc2)nc2ccccn2c1=O	L major viab 56.3
O=C(Nc1ncn[nH]1)c1ccc(S(=O)(=O)N2CCOCC2)cc1	none
CN(C)c1nc2ccc(OCCN3CCCCC3)cc2s1	L major viab 60
Cc1ccccc1NS(=O)(=O)c1cc(C(=O)Nc2cccc([N+](=O)[O-])c2)ccc1C	L major viab 72
Cc1ccc(C(C)C)c(OCc2nnc(SCC(=O)Nc3ncc(C)s3)n2C)c1	RAM network inh 8.6
O=C(OCC(=O)c1c[nH]c2ccccc12)c1cc(Br)ccc1O	none
COC(=O)c1ccc(C(=O)OC)c(NC(=O)CSc2cccc[n+]2[O-])c1	L major viab 98
CCOC(=O)Cn1nnnc1C(C(C)C)N(Cc1cccs1)Cc1cc2cc(C)ccc2[nH]c1=O (stereo not drawn)	none
O=C(NC1CCCCC1)C(c1cccs1)N(C(=O)Cc1c[nH]c2ccccc12)c1ccc(F)cc1 (stereo not drawn)	L major viab 75
CCc1ccc2[nH]c(=O)c(C3C(C#N)=C(N)Oc4c3ccc3cccnc43)cc2c1 (stereo not drawn)	none
CCOC(=O)N1CCC(n2c(SCC(=O)NCCC3=CCCCC3)nc3ccccc3c2=O)CC1	L major viab 70
O=C(NNC(=O)C1CC=CCC1C(=O)O)c1ccc(Cl)cc1 (stereo not drawn)	none
N#C/C(=C\c1ccc(O)c([N+](=O)[O-])c1)c1nc2ccccc2s1	none
CCOCCCNC(=O)C(NC(=O)c1ccccc1O)c1ccc(Cl)cc1 (stereo not drawn)	none
CC(=O)Nc1cc(C(=O)NCc2ccco2)ccc1Sc1ccc(F)cc1	none
